Results: ChEMBL document CHEMBL1144198, “Nucleosides and oligonucleotides containing 1,2,3-triazole residues with nucleobase tethers: synthesis via the azide-alkyne 'click' reaction” (Bioorg Med Chem, 2008)

Legend:
[1] = Cytotoxicity against WNV infected BHK21 cells at 15 uM; assay type: cell-based, Mesocricetus auratus; conditions: hamster, bhk-21, 15 µM
Outline: (§1)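 Cellular toxicity measured at a single test concentration of 15 µM of drug in BHK cells run alongside the flavivirus CPE assays; reported as % toxicity.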

[2] = test system: dengue virus type 2; test: Antiviral activity against DENV infected in BHK21 cells assessed as inhibition of virus-induced cytopathic effect at 15 uM; assay type: functional; conditions: BHK-21
Outline: (§2)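 Single test concentration 15 µM of drug in acutely infected BHK cells; inhibition of virus-induced cytopathogenicity read by CPE assay, reported as % inhibition.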

[3] = Cytotoxicity against YFV infected BHK21 cells at 15 uM; assay type: cell-based, Mesocricetus auratus; conditions: hamster, bhk-21, 15 µM
[4] = Cytotoxicity against human GS4.1 cells at 15 uM; assay type: cell-based
Outline: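 Cellular toxicity of drug at a single test concentration of 15 µM in GS4.1 (HCV replicon) cells; reported as % toxicity.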

[5] = test system: West Nile virus; test: Antiviral activity against WNV infected in BHK21 cells assessed as inhibition of virus-induced cytopathic effect at 15 uM; assay type: functional; conditions: BHK-21; outline: as §2
[6] = test system: Yellow fever virus; test: Antiviral activity against YFV infected in BHK21 cells assessed as inhibition of virus-induced cytopathic effect at 15 uM; assay type: functional; conditions: BHK-21
[7] = Cytotoxicity against DENV infected BHK21 cells at 15 uM; assay type: cell-based, Mesocricetus auratus; conditions: hamster, bhk-21, 15 µM; outline: as §1
[8] = test system: Hepatitis C virus; test: Antiviral activity against HCV assessed at 15 uM by ELISA; assay type: functional, Hepacivirus hominis
Outline: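 HCV replicon replication in GS4.1 cells, read by ELISA-based replicon assay at a single test concentration of 15 µM of drug; reported as % inhibition.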

C#CCn1ccc(=O)[nH]c1=O
Activity [1]: 2.76%
inhibition at 15 µM [2]: -4.6%
Activity [3]: 0.08%
Activity [4]: -8.85%
inhibition at 15 µM [5]: -4.57%
inhibition at 15 µM [6]: -11.3%
Activity [7]: 2.76%
inhibition at 15 µM [8]: 12.1%

C#CCn1ccc2c(Cl)ncnc21
Activity [1]: -9.83%
inhibition at 15 µM [2]: -0.85%
Activity [3]: -19.45%
Activity [4]: 1.84%
inhibition at 15 µM [5]: 3.81%
inhibition at 15 µM [6]: -0.25%
Activity [7]: -9.83%
inhibition at 15 µM [8]: 69.2%

Cc1ccc(C(=O)OC[C@H]2O[C@@H](n3cc(Cn4ccc5c(Cl)nc(N)nc54)nn3)C[C@@H]2OC(=O)c2ccc(C)cc2)cc1
Activity [1]: 0.17%
inhibition at 15 µM [2]: -2.39%
Activity [4]: 6.49%
inhibition at 15 µM [5]: -1.44%
Activity [7]: 0.17%
inhibition at 15 µM [8]: 32.1%

Nc1ncnc2c1ccn2Cc1cn([C@H]2C[C@H](O)[C@@H](CO)O2)nn1
Activity [1]: 3.14%
inhibition at 15 µM [2]: 3.43%
Activity [3]: 4.48%
Activity [4]: -3.79%
inhibition at 15 µM [5]: 2.42%
inhibition at 15 µM [6]: 11%
Activity [7]: 3.14%
inhibition at 15 µM [8]: -3.8%

C#CCn1cnc2c(N)ncnc21
Activity [1]: 3.8%
inhibition at 15 µM [2]: -3.4%
Activity [3]: -7.46%
Activity [4]: -10.4%
inhibition at 15 µM [5]: -1.77%
inhibition at 15 µM [6]: -2.81%
Activity [7]: 3.8%
inhibition at 15 µM [8]: 2.99%

Nc1ccn(Cc2cn([C@H]3C[C@H](O)[C@@H](CO)O3)nn2)c(=O)n1
Activity [1]: 9.41%
inhibition at 15 µM [2]: 0.95%
Activity [3]: -4.62%
Activity [4]: -5.59%
inhibition at 15 µM [5]: 0.24%
inhibition at 15 µM [6]: 7.89%
Activity [7]: 9.41%
inhibition at 15 µM [8]: 10.1%

O=c1ccn(Cc2cn([C@H]3C[C@H](O)[C@@H](CO)O3)nn2)c(=O)[nH]1
Activity [1]: 9.5%
inhibition at 15 µM [2]: 0.75%
Activity [3]: -4.57%
Activity [4]: -5.59%
inhibition at 15 µM [5]: -2.67%
inhibition at 15 µM [6]: 4.59%
Activity [7]: 9.5%
inhibition at 15 µM [8]: 0.04%

Cc1ccc(C(=O)OC[C@H]2O[C@@H](n3cc(Cn4ccc(N)nc4=O)nn3)C[C@@H]2OC(=O)c2ccc(C)cc2)cc1
Activity [1]: 4.08%
inhibition at 15 µM [2]: -2.26%
Activity [4]: -8.12%
inhibition at 15 µM [5]: -3.67%
Activity [7]: 4.08%
inhibition at 15 µM [8]: 15.6%

Nc1nc(Cl)c2ccn(Cc3cn([C@H]4C[C@H](O)[C@@H](CO)O4)nn3)c2n1
Activity [1]: 1.3%
inhibition at 15 µM [2]: 2.49%
Activity [3]: 8.55%
Activity [4]: -3.3%
inhibition at 15 µM [5]: 5.71%
inhibition at 15 µM [6]: 13.3%
Activity [7]: 1.3%
inhibition at 15 µM [8]: 2.93%

O=C(Nc1ncnc2c1ncn2Cc1cn([C@H]2C[C@H](O)[C@@H](CO)O2)nn1)c1ccccc1
Activity [1]: 5.54%
inhibition at 15 µM [2]: 1.02%
Activity [3]: -2.91%
Activity [4]: -3.55%
inhibition at 15 µM [5]: -1.16%
inhibition at 15 µM [6]: 8.76%
Activity [7]: 5.54%
inhibition at 15 µM [8]: 9.02%

Cc1ccc(C(=O)OC[C@H]2O[C@@H](n3cc(Cn4ccc5c(Cl)ncnc54)nn3)C[C@@H]2OC(=O)c2ccc(C)cc2)cc1
Activity [1]: 0.31%
inhibition at 15 µM [2]: -1.05%
Activity [4]: 20.77%
inhibition at 15 µM [5]: -2.95%
Activity [7]: 0.31%
inhibition at 15 µM [8]: 49.2%

Nc1ncnc2c1ncn2Cc1cn([C@H]2C[C@H](O)[C@@H](CO)O2)nn1
Activity [1]: 7.85%
inhibition at 15 µM [2]: 1.02%
Activity [3]: -2.12%
Activity [4]: -0.61%
inhibition at 15 µM [5]: -0.43%
inhibition at 15 µM [6]: 8.36%
Activity [7]: 7.85%
inhibition at 15 µM [8]: 7.54%

Cc1ccc(C(=O)OC[C@H]2O[C@@H](n3cc(Cn4ccc(=O)[nH]c4=O)nn3)C[C@@H]2OC(=O)c2ccc(C)cc2)cc1
Activity [1]: 3.37%
inhibition at 15 µM [2]: 0.82%
Activity [4]: -4.12%
inhibition at 15 µM [5]: -2.84%
Activity [7]: 3.37%
inhibition at 15 µM [8]: 11.3%

OC[C@H]1O[C@@H](n2cc(Cn3cnc4c3ncn3ccnc43)nn2)C[C@@H]1O
Activity [1]: -2.95%
inhibition at 15 µM [2]: 2.23%
Activity [3]: -11.67%
Activity [4]: -2.24%
inhibition at 15 µM [5]: -2.44%
inhibition at 15 µM [6]: 4.39%
Activity [7]: -2.95%
inhibition at 15 µM [8]: 6.07%
